We go through five compounds from ChEMBL document CHEMBL1149665, “Synthesis and biological evaluation of cepharadiones A and B and related dioxoaporphines” (2007).

Each structure is given as a SMILES string. ≈ marks a conversion by molar mass, not a printed value. Where only a bound is given, the exact number is not on record here.

Holding throughout (assay type): functional
The subject of one assay is DU-145. Nature of the assay: Growth inhibition of human DU145 cells after 48 hrs by SRB assay. The following applies: DU-145, 48 h. The method in brief:
(§1)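 Cells seeded in 5% fetal bovine serum/RPMI1640 and incubated 24 h before serial compound dilutions were added. After 48 h exposure, cells were fixed with trichloroacetic acid and stained with sulforhodamine B (NCI standard SRB protocol), and optical density was read. GI50, the concentration causing 50% reduction in net protein increase, was calculated from the optical density data; values reported in µg/mL.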

In the next assay the test system is BXPC-3. Description: Growth inhibition of human BXPC3 cells after 48 hrs by SRB assay. As to conditions: BXPC-3, 48 h. The method in brief:
as §1

The next assay deals with NCI-H460. Description: Growth inhibition of human NCI-H460 cells after 48 hrs by SRB assay. The following applies: NCI-H460, 48 h. The method in brief: as §1
A further assay deals with MCF7. Nature of the assay: Growth inhibition of human MCF7 cells after 48 hrs by SRB assay. As to conditions: MCF7, 48 h. The method in brief:
as §1

The subject of the next assay is SF-268. Description: Growth inhibition of human SF268 cells after 48 hrs by SRB assay. The following applies: SF-268, 48 h. The method in brief: as §1
In the next assay the test system is KM-20L2. Description: Growth inhibition of human KM20L2 cells after 48 hrs by SRB assay. The following applies: KM-20L2, 48 h. Summed up: as §1

As to `CCOc1ccc2c3c(cc4ccccc4c13)N(C)C(=O)C2=O`, the GI50 in the assay on DU-145, in the assay on BXPC-3, in the assay on NCI-H460, with MCF7, in the assay with SF-268 and in the assay on KM-20L2 was greater than 10 µg/mL each time.

As to `COc1cc2c3c(cc4ccccc4c3c1OC)N(C)C(=O)C2=O` [CEPHARADIONE B], the concentration for 50% growth inhibition (GI50) in the assay with DU-145 was 36.1 µg/mL (≈ 112 µM); with BXPC-3, greater than 10 µg/mL; in the assay with NCI-H460, greater than 10 µg/mL; in the assay with MCF7 it was greater than 10 µg/mL; with SF-268 it was 22.8 µg/mL (≈ 71 µM); in the assay on KM-20L2, greater than 10 µg/mL.

On to `Cc1cc2c3c(cc4ccccc4c3c1C)N(C)C(=O)C2=O`, for which the 50% growth inhibitory concentration (GI50) in the assay on DU-145 was greater than 10 µg/mL; in the assay with BXPC-3, greater than 10 µg/mL; in the assay on NCI-H460, 2.3 µg/mL (≈ 7.95 µM); with MCF7, 8.4 µg/mL (≈ 29 µM); in the assay with SF-268 it was 0.7 µg/mL (≈ 2.42 µM); in the assay with KM-20L2 it was 4.2 µg/mL (≈ 14.5 µM).

As to `CN1C(=O)C(=O)c2cc3c(c4c2c1cc1ccccc14)OCO3` [CEPHARADIONE A], the GI50 was 4.3 µg/mL (≈ 14.1 µM) in the assay with DU-145; greater than 10 µg/mL in the assay on BXPC-3; 2.5 µg/mL (≈ 8.19 µM) in the assay with NCI-H460; 6.3 µg/mL (≈ 20.6 µM) in the assay with MCF7; 2.9 µg/mL (≈ 9.5 µM) with SF-268; 17.3 µg/mL (≈ 56.7 µM) with KM-20L2.

As to `COc1ccc2c3c(cc4ccccc4c13)N(C)C(=O)C2=O`, the GI50 in the assay with DU-145 came to 1.3 µg/mL (≈ 4.46 µM); in the assay on BXPC-3 it was 1.6 µg/mL (≈ 5.49 µM); in the assay on NCI-H460, 0.46 µg/mL (≈ 1.58 µM); with MCF7 it was 0.66 µg/mL (≈ 2.27 µM); with SF-268 it was 0.42 µg/mL (≈ 1.44 µM); in the assay on KM-20L2 it was 0.82 µg/mL (≈ 2.81 µM).
